Compound activity: PubChem, The Scripps Research Institute Molecular Screening Center
HTRA1 inhibitor = HTRA1 serine protease inhibitors, primary screen, biochemical, fluorescence polarization, HTS; Q92743; inhibition, % at 5.96 µM; actives 0.5% (n = 340,000); recombinant HTRA1, FP-rhodamine activity-based probe; AID 504803, 2011; in the data active = inhibition above about 36%
rCAG binder = binders of r(CAG) RNA repeats, primary screen, biochemical, fluorescence. r(CAG) RNA repeat, TO-PRO-1 dye displacement fluorescence. inhibition, % at 3 µM. actives 1.3% (n = 370,000). AID 651821, 2012;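 active = inhibition above the plate cutoff, the mean of all test compounds on that plate plus 3 SD, cut at about 35% in these data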;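 note: higher means more dye released from RNA so lower well fluorescence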
SIAE inh = human SIAE inhibitors, primary screen, biochemical, fluorescence polarization, FP-Rh probe, 1536-well HTS | Sialate O-acetylesterase (Homo sapiens), Q9HAT2 | SIAE FP-Rh probe binding | inhibition, % at 9.66 µM | actives 0.69% (n = 370,000);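 active = inhibition above a cutoff: mean of compounds within the control limits plus 3 SD of those, cut at about 17% in these data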
ABHD4 inh = ABHD4 inhibitors, primary screen, biochemical, fluorescence polarization, mouse; purified mABHD4, FP-Rh probe fluorescence polarization; inhibition, % at 8.92 µM; actives 0.54% (n = 370,000); AID 720543, 2013;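 active = inhibition exceeding the mean over every tested compound plus 3 SD, cut at about 30% in these data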
Target sequence (Q8VD66 whole entry, looked up): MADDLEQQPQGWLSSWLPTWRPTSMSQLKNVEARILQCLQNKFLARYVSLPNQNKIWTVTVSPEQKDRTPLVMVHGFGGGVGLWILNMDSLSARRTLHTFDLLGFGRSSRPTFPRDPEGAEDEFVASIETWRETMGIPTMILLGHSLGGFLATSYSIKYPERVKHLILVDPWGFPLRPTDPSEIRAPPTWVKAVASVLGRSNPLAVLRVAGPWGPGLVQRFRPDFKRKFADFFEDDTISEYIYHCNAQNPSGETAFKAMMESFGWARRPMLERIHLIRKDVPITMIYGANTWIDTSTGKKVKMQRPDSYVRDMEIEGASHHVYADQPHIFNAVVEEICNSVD
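System: mouse ABHD4 enzyme, wild type / Medium: HEPES pH 7.0, NaCl, Pluronic buffer / Reagent: FP-Rh activity-based fluorescent probe / Control set: S159A mutant high control, sample median low control / Detection: fluorescence polarization with parallel and perpendicular emission, 525/598 nm / Schedule: 45 min + 60 min at 25 °C / Compound dosing: 8.92 µM, single dose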
PRMT1 inh = PRMT1 methyltransferase inhibitors, primary screen, biochemical, fluorescence polarization; Protein arginine N-methyltransferase 1 (Homo sapiens), Q99873; recombinant PRMT1, activity-based probe fluorescence polarization; inhibition, % at 2.79 µM; actives 1.3% (n = 370,000); AID 652257, 2013;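 active = inhibition above about 21% made by adding two undisclosed values, limit read from the data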
TCR CD3 inh = inhibitors of human TCR-CD3 interaction, primary screen, biochemical, fluorescence, TAMRA-labeled TCR probe; actives 0.37% (n = 360,000); AID 651800, 2012; inhibition, % at 9.4 µM; T-cell receptor (TCR); in the data active = inhibition above about 19%;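 note: recombinant mutant TCR 2C K166C tagged with TAMRA read by polarization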
PRMT1 confirm = PRMT1 methyltransferase inhibitors, confirmation, biochemical, fluorescence polarization, triplicate; shares compounds with PRMT1 inh; recombinant His-PRMT1, activity-based probe fluorescence polarization; inhibition, % at 2.79 µM; actives 42% (n = 3,300); AID 687036, 2013;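 active = mean inhibition across replicates above the hit cutoff derived for the earlier primary screen, cut at about 22% in these data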
Each line names hits and unclear results; the compound was inactive in the other large screens (follow-up assays come after a bar, where shown). The list is not random: actives were taken first. Their share in the collection is about 3.5%.

COc1ccc(N2C(=O)CC(N3CCN(c4ccc(Cl)cc4)CC3)C2=O)cc1 (stereo not drawn)	none
CS(=O)(=O)N1CCSC1c1ccc(Br)cc1 (stereo not drawn)	none
O=C(Nc1cccc(Cl)c1)O[C@@H]1CC[C@@]23CCCN2C(=O)CCC[C@H]3C1	none (no result: HTRA1 inhibitor, rCAG binder, TCR CD3 inh)
Cc1ccccc1S(=O)(=O)N1CC(C(=O)O)=CC[C@H]1c1ccc(Cl)cc1	none
COc1ccc(CCNC2CC(=O)N(CCc3ccccc3)C2=O)cc1OC (stereo not drawn)	PRMT1 inh 41.7 | PRMT1 confirm inactive
COc1ccc(-c2cn(-c3ccc(C)c(Cl)c3)c(=S)[nH]2)cc1OC	none
Cc1nc2ccccc2c(=O)n1-c1cccc(NC(=O)c2cccs2)c1	none
CCC(C(=O)NC1C(=O)N2C(C(=O)O)=C(CSc3nnc(C)s3)CSC12)c1ccccc1 (stereo not drawn)	PRMT1 inh 28 | PRMT1 confirm inactive
CC1C(=O)N(Cc2cn(CCC3OCCCO3)nn2)CCS(=O)(=O)N1Cc1ccc(-c2ccc(F)nc2)cc1 (stereo not drawn)	PRMT1 inh 54.7 | PRMT1 confirm inactive
Cc1ccc(S(=O)(=O)NN2C(=O)/C(=C/c3cccnc3)SC2=S)cc1	PRMT1 inh 31 | PRMT1 confirm inactive
C[C@H]1[C@@H](C(=O)N2CCCC2)CC(=O)/C(=N/OCc2ccccc2)C[C@@H]1c1ccccc1	none (no result: HTRA1 inhibitor, TCR CD3 inh)
COC(=O)/C(C#N)=C/c1c(N2CCN(c3ccccc3)CC2)nc2c(C)cccn2c1=O	PRMT1 inh 26.1 | PRMT1 confirm inactive
Cc1ccccc1NCc1ccccc1O	none
C[C@@H]1CCN(C2CC2)S(=O)(=O)c2c(cccc2N2CCC[C@H]2CO)O1	none (no result: HTRA1 inhibitor, TCR CD3 inh)
Cc1ccc(/C=N/n2cc(-c3ccccc3)[nH]c2=S)s1	PRMT1 inh 28 | PRMT1 confirm inactive
Nc1nc2ccc([N+](=O)[O-])cc2[nH]1	none
CCCCCC(=O)N(O)C1CC(=O)N(c2ccccc2)C1=O (stereo not drawn)	PRMT1 inh 83.6 | PRMT1 confirm 85.3
C[C@@H]1C[C@H]2[C@@H](C)C(=O)N3[C@H](c4ccccc4)[C@H](C)C[C@H]3[C@@H](C)C(=O)N2[C@@H]1c1ccccc1	none (no result: HTRA1 inhibitor, TCR CD3 inh)
N#Cc1cc2c([nH]c1=S)CCCCCC2	PRMT1 inh 25.7 | PRMT1 confirm inactive
Nc1c(C(=O)Nc2ccc(Cl)c(Cl)c2)sc2nc(-c3cccnc3)ccc12	PRMT1 inh 26.4 (no result: HTRA1 inhibitor) | PRMT1 confirm inactive
CC(=O)N(C(C)=O)N1C(=O)c2cccc3c(N4CCOCC4)ccc(c23)C1=O	PRMT1 inh 28.2 | PRMT1 confirm inactive
O=C(CN1CCN(c2ccc(O)cc2)CC1)NCC(=O)Nc1ccc(F)c(F)c1F	PRMT1 inh 36.5 | PRMT1 confirm inactive
CN[C@H]1C[C@H]2c3[nH]c4cccc(-c5cccc(F)c5)c4c3CCN2C(=O)[C@H]1[C@H](C)O	none (no result: HTRA1 inhibitor, TCR CD3 inh)
Cc1ccc(Cc2c(-c3ccco3)nc3ccc(Br)cn23)cc1	PRMT1 inh 31 (no result: HTRA1 inhibitor) | PRMT1 confirm inactive
Cc1ccc(C(=O)CSc2ccccn2)cc1	PRMT1 inh 61 | PRMT1 confirm 40
COC(=O)[C@]12C[C@H](CC(=O)N3CCSCC3)C(=O)N(Cc3cccc4ccccc34)C1=C[C@H](C1CCCC1)O[C@@H]2C	none (no result: HTRA1 inhibitor, TCR CD3 inh)
CC(=O)c1cc(-c2ccccc2)n(CC(=O)NCc2ccccc2)c1C	none (no result: HTRA1 inhibitor, TCR CD3 inh)
O=C(O)CN1C(=O)/C(=C\c2cccc(OC(=O)c3ccco3)c2)SC1=S	none
COCCN(C(=O)CSc1nnc(-c2ccccc2C)n1C)c1c(N)n(Cc2ccccc2)c(=O)[nH]c1=O	PRMT1 inh 27.5 | PRMT1 confirm 33.4
